Assay [1] can be described thus: (§1) Displacement of [131I]IMTO from CYP450c 11 in Wistar rat adrenal membrane. It counts as cell membranes. Summed up: (§2)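 Crude membranes from whole adrenals of adult male Wistar rats, homogenized in 10 mM K2HPO4/10 mM HEPES pH 7.1 and washed; 0.06–0.1 mg original tissue per vial. Competitors at 0.1 nM–300 µM with 2 nM 131I-IMTO (carrier added) in buffer containing 150 mM NaCl, 23 °C, 20–30 min. Filtration, γ counting. Nonspecific binding with 10 µM ETO. IC50 and Hill coefficient from curve fit, mean ± SD.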

The next assay is filed under the species Rattus norvegicus. The assay is described as §1. It counts as cell membranes. The procedure, abridged: as §2
Assay [2] can be described thus: Inhibition on cortisol secretion in human NCI-H295 cells after 48 hrs. The assay is classed as functional, cell-based. As to conditions: for IC50: Homo sapiens, NCI-H295, 48 h. The procedure, abridged: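 NCI-h295 adrenocortical cells grown in RPMI 1640 with insulin, transferrin, selenium and 5% FCS. Compounds at 10 nM–100 µM added to 1 million cells/mL for 48 h, in triplicate. Supernatant cortisol measured by RIA and expressed as percent of control, with control from six uninhibited determinations. IC50 derived from these percentages.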

With `COC(=O)c1cncn1[C@H](C)c1ccc(Br)cc1`, in assay [1], the IC50 came out at 8.95 nM.
As to `CON(C)C(=O)c1cncn1[C@H](C)c1ccccc1`, the figures for the IC50 in assay [1] and in assay [2] were 14 nM and 19.5 nM, respectively. The logIC50 in the assay listed under Rattus norvegicus is 1.18; in assay [2], 1.45.
On the same counts, the results for `CCOC(=O)c1cncn1[C@H](C)c1ccccc1` [ETOMIDATE] are 1.08 nM, 4.57 nM, 0.033 and 0.66.
`CC(C)OC(=O)c1cncn1[C@H](C)c1ccccc1` displayed an IC50 in assay [1] of 1.42 nM.
For the molecule `COC(=O)c1cncn1[C@H](C)c1ccc(C)cc1`, in assay [1], the IC50 is 3.58 nM.
With `COC(=O)c1cncn1Cc1ccccc1`, the IC50 in assay [1] was found to be 28.8 nM; in assay [2] it was 32.1 nM. For the same molecule, the logIC50 in the assay listed under Rattus norvegicus is 1.46; in assay [2], 1.51.
In assay [1], `CC[C@H](c1ccccc1)n1cncc1C(=O)OC` yielded an IC50 of 6.23 nM.
For `COC(=O)c1cncn1[C@@H](C)c1ccccc1`, the IC50 in assay [1] was 492 nM; in assay [2], 593 nM. Besides, the values for the logIC50 (in the assay filed under Rattus norvegicus; in assay [2]) were 2.69 and 2.77, respectively.
The molecule `CCCOC(=O)c1cncn1[C@H](C)c1ccccc1` yielded an IC50 in assay [1] of 2.89 nM.
`COC(=O)c1cncn1Cc1cccnc1` displayed an IC50 in assay [1] of 870 nM.
In assay [1], `CCOC(=O)c1cncn1[C@H](C)c1ccc(I)cc1` had an IC50 of 4.37 nM. Against the preceding molecule, the IC50 is about 200-fold lower.
In assay [1], `COC(=O)c1cncn1[C@H](C)c1cccc(I)c1` came in with an IC50 of 4.44 nM.
The same measure, in the same setting: with `COC(=O)c1cncn1[C@H](C)c1ccc(CO)cc1` the figure was 3.29 nM.
In the case of `COC(=O)c1cncn1[C@H](C)c1ccccc1`, the IC50 in assay [1] stood at 3.69 nM; in assay [2] it was 13.9 nM. Moreover, the logIC50 was 0.57 in the assay filed under Rattus norvegicus and 1.14 in assay [2].
With `CC(=O)c1cncn1[C@H](C)c1ccccc1`, the IC50 in assay [1] is 59.8 nM; in assay [2], 59 nM. Moreover, the values for the logIC50 (in the assay listed under Rattus norvegicus; in assay [2]) were 1.78 and 1.96, respectively.
Molecule `COC(=O)c1cncn1[C@@H]1CCc2ccccc21` came in with an IC50 in assay [1] of 3.26 nM.
As to `CNC(=O)c1cncn1[C@H](C)c1ccccc1`, the figures for the IC50 in assay [1] and in assay [2] were 215 nM and 135 nM, respectively. The values for the logIC50 (in the assay listed under Rattus norvegicus; in assay [2]) were 2.33 and 2.21, respectively.
Turning to `C[C@H](c1ccccc1)n1cncc1C(=O)OCCF`, the IC50 came to 2.89 nM in assay [1] and 8.92 nM in assay [2]. Besides, the logIC50 in the assay filed under Rattus norvegicus amounted to 0.46; in assay [2] it was 1.11.
Regarding `COC(=O)c1cncn1[C@H](C)c1cccnc1`, the IC50 amounted to 20.7 nM in assay [1] and 52.2 nM in assay [2]. Besides, the results for the logIC50 (in the assay listed under Rattus norvegicus; in assay [2]) were 1.32 and 1.72, respectively.
With `C[C@H](c1ccccc1)n1cncc1C(=O)O`, the IC50 in assay [1] came to 123000 nM.
Turning to `COC(=O)c1cncn1[C@H](C)c1ccc(I)cc1` [IODOMETOMIDATE I-123, R-], the figures for the IC50 in assay [1] and in assay [2] were 8.98 nM and 6.95 nM, respectively. Besides, the logIC50 worked out at 0.954 in the assay filed under Rattus norvegicus and 0.84 in assay [2].

Broadly, the IC50 is the point on the concentration scale where inhibition reaches its midpoint. Read a high IC50 as weaker potency in that assay.
